Data on 3 molecules can be found in ChEMBL document CHEMBL3259739, “Synthesis and structure-activity relationship of trisubstituted thiazoles as Cdc7 kinase inhibitors” (Eur J Med Chem, 2014).

For data set [1], the target named is T1, CDC7/DBF4 (Cell division cycle 7-related protein kinase/Activator of S phase kinase) (Homo sapiens, UniProt O00311). Put plainly: Inhibition of Cdc7/Dbf4 (unknown origin) using 0.094 uM of ATP as substrate by AlphaScreen assay. Type of data set: protein-complex assay. An outline of the steps: (§1)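 Mechanism-of-action AlphaScreen run with 6 nM Cdc7/Dbf4 and 10 nM biotinylated MCM2 substrate. […] Reaction time was 2 h. Phospho-Ser53 MCM2 was read by antibody-bound acceptor beads with streptavidin donor beads. Rates and Ki were fitted to a competitive inhibition model.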
(In general: Bead proximity is the source of the signal in Alpha formats.)

For data set [2], the target named is T1, CDC7/DBF4 (Cell division cycle 7-related protein kinase/Activator of S phase kinase). Description: Inhibition of Cdc7/Dbf4 (unknown origin) using 1.5 uM of ATP as substrate by AlphaScreen assay. In kind it is protein-complex assay. An outline of the steps: as §1
Data set [3] has the same target. Put plainly: Inhibition of Cdc7/Dbf4 (unknown origin) using 0.75 uM of ATP as substrate by AlphaScreen assay. Type of data set: protein-complex assay. An outline of the steps: as §1
In data set [4] the test system is rat MDR1. Description: Apparent permeability of the compound in pig LLC-PK1 cells expressing rat MDR1. Type of data set: ADME, cell-based, Sus scrofa.
In the next data set the test system is MDR1. Description: Apparent permeability of the compound in pig LLC-PK1 cells expressing MDR1. Type of data set: ADME, cell-based, Sus scrofa.
In data set [5] the test system is rat MDR1. Description: Efflux ratio of permeability of the compound in pig LLC-PK1 cells expressing rat MDR1. Type of data set: ADME, cell-based, Sus scrofa.
The target of data set [6] is T1, CDC7/DBF4 (Cell division cycle 7-related protein kinase/Activator of S phase kinase). Description: Inhibition of Cdc7/Dbf4 (unknown origin) using 0.188 uM of ATP as substrate by AlphaScreen assay. In kind it is protein-complex assay. Put shortly:
as §1

Data set [7] shares this target. Put plainly: Inhibition of Cdc7/Dbf4 (unknown origin) using 0.375 uM of ATP as substrate by AlphaScreen assay. In kind it is protein-complex assay. An outline of the steps: as §1
The target is the same in data set [8]. Description: Inhibition of Cdc7/Dbf4 (unknown origin) using 3 uM of ATP as substrate by AlphaScreen assay. Type of data set: protein-complex assay.
The nature of data set [9]: Efflux ratio of permeability of the compound in pig LLC-PK1 cells. Type of data set: ADME, cell-based, Sus scrofa.
In data set [10] the target is T1, CDC7/DBF4 (Cell division cycle 7-related protein kinase/Activator of S phase kinase). Put plainly: Inhibition of Cdc7/Dbf4 (unknown origin) using 2 uM of ATP as substrate by AlphaScreen assay. In kind it is protein-complex assay.
Data set [11] is described as follows: Apparent oral clearance in Sprague-Dawley rat at 5 mg/kg, po. Type of data set: ADME, organism-based. Also on record: dose 5 mg/kg, route oral. The note with it: in vivo.
The test system of data set [12] is Plasma. Put plainly: Unbound plasma concentration in NCR nude mouse xenografted with human HCT116 cells at 50 mg/kg, iv after 1 hr. Type of data set: ADME, organism-based, HCT-116. Set-up: dose 50 mg/kg, route intravenous. To be noted: in vivo. An outline of the steps:
(§2)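 HCT-116 xenograft NCR/nu mice (three per group) were given a single iv dose in 20% HPbCD, 1% HPMC, 1% PluronicF68, pH7 at 10 mg/ml. Plasma collected at the time points was measured by LC/MS. Values were converted to unbound concentrations using percent plasma protein binding in mouse serum.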
A general note: In xenograft studies the graft and the host belong to different species.

The target in data set [13] is T1, CDC7/DBF4 (Cell division cycle 7-related protein kinase/Activator of S phase kinase). Put plainly: Inhibition of Cdc7/Dbf4 (unknown origin) using 0.025 uM of ATP as substrate by AlphaScreen assay. Type of data set: protein-complex assay.
Data set [14] relates to Mus musculus. Description: Inhibition of Cdc7/Dbf4 in NCR nude mouse xenografted with human HCT116 cells assessed as reduction of phosphorylated MCM2 level in tumor at 50 mg/kg, iv after 3 hrs. The note with it: HCT-116, 3 h. Type of data set: functional. An outline of the steps:
(§3)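 Female athymic NCR/nu mice, 4–6 weeks old, bearing subcutaneous HCT-116 xenografts (5 × 10^6 cells in Matrigel) grown to about 250 mm3. Single iv dose formulated in 20% HPbCD, 1% HPMC, 1% PluronicF68, pH7 at 10 mg/ml; three mice per group. Tumors were homogenized in Tris lysis buffer with protease and phosphatase inhibitors. MSD capture with total MCM2 antibody, then phospho-Ser53 or total MCM2 detection by chemiluminescence; inhibition taken from the phospho/total ratio.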

A short description of data set [15]: Fraction unbound in mouse plasma. In kind it is ADME, cell-free.
Data set [16] can be described thus: AUC (0 to infinity) in Sprague-Dawley rat at 2 mg/kg, iv. Type of data set: ADME, organism-based. Also on record: time infinity, dose 2 mg/kg, route intravenous. The note with it: plasma.
Data set [17] in a line: AUC (0 to t) in Sprague-Dawley rat at 5 mg/kg, po. In kind it is ADME, organism-based. Also on record: dose 5 mg/kg, route oral. To be noted: plasma.
A short description of data set [18]: Volume of distribution at steady state in Sprague-Dawley rat at 2 mg/kg, iv. In kind it is ADME, organism-based. To be noted: in vivo, read-out: Vdss. Set-up: dose 2 mg/kg, route intravenous.
Data set [19] deals with T1, CDC7/DBF4 (Cell division cycle 7-related protein kinase/Activator of S phase kinase). Description: Inhibition of Cdc7/Dbf4 (unknown origin) using 0.667 uM of ATP as substrate by AlphaScreen assay. Type of data set: protein-complex assay.
Data set [20] concerns Plasma. Description: Unbound plasma concentration in NCR nude mouse xenografted with human HCT116 cells at 150 mg/kg, iv after 1 hr. Type of data set: ADME, organism-based, HCT-116. Set-up: dose 150 mg/kg, route intravenous. The note with it: in vivo. An outline of the steps: as §2
Data set [21] in a line: AUC (0 to infinity) in Sprague-Dawley rat at 5 mg/kg, po. In kind it is ADME, organism-based. Also on record: time infinity, dose 5 mg/kg, route oral. The note with it: plasma.
In data set [22] the test system is Mus musculus. Put plainly: Inhibition of Cdc7/Dbf4 in NCR nude mouse xenografted with human HCT116 cells assessed as reduction of phosphorylated MCM2 level in tumor at 150 mg/kg, iv after 3 hrs. Type of data set: functional. The note with it: HCT-116, 3 h. Put shortly:
as §3

For data set [23], the system named is Mus musculus. Description: Inhibition of Cdc7/Dbf4 in NCR nude mouse xenografted with human HCT116 cells assessed as reduction of phosphorylated MCM2 level in tumor at 150 mg/kg, iv after 1 hr. Type of data set: functional. The note with it: HCT-116, 1 h. An outline of the steps:
as §3

The target of data set [24] is T1, CDC7/DBF4 (Cell division cycle 7-related protein kinase/Activator of S phase kinase). Description: Inhibition of Cdc7/Dbf4 (unknown origin) using 6 uM of ATP as substrate by AlphaScreen assay. In kind it is protein-complex assay.
The target is the same in data set [25]. Description: Inhibition of Cdc7/Dbf4 (unknown origin) using 1 uM of ATP as substrate by AlphaScreen assay. Type of data set: protein-complex assay.
A short description of data set [26]: Clearance in Sprague-Dawley rat at 2 mg/kg, iv. Type of data set: ADME, organism-based. Set-up: dose 2 mg/kg, route intravenous. To be noted: in vivo.
The target in data set [27] is T1, CDC7/DBF4 (Cell division cycle 7-related protein kinase/Activator of S phase kinase). Description: Inhibition of Cdc7/Dbf4 (unknown origin) using 0.074 uM of ATP as substrate by AlphaScreen assay. Type of data set: protein-complex assay.
Data set [28] deals with Mus musculus. Put plainly: Inhibition of Cdc7/Dbf4 in NCR nude mouse xenografted with human HCT116 cells assessed as reduction of phosphorylated MCM2 level in tumor at 150 mg/kg, iv after 6 hrs. Type of data set: functional. To be noted: HCT-116, 6 h. Put shortly: as §3
For data set [29], the target named is T1, CDC7/DBF4 (Cell division cycle 7-related protein kinase/Activator of S phase kinase). Put plainly: Inhibition of Cdc7/Dbf4 (unknown origin) using 54 uM of ATP as substrate by AlphaScreen assay. In kind it is protein-complex assay.
The target is the same in data set [30]. Put plainly: Inhibition of Cdc7/Dbf4 (unknown origin) using 0.333 uM of ATP as substrate by AlphaScreen assay. In kind it is protein-complex assay.
Data set [31] has the same target. Put plainly: Inhibition of Cdc7/Dbf4 (unknown origin) using 0.222 uM of ATP as substrate by AlphaScreen assay. In kind it is protein-complex assay.
Data set [32] is described as follows: Half life in Sprague-Dawley rat at 2 mg/kg, iv. Type of data set: ADME, organism-based. To be noted: in vivo. Also on record: dose 2 mg/kg, route intravenous.
The target in data set [33] is T1, CDC7/DBF4 (Cell division cycle 7-related protein kinase/Activator of S phase kinase). Put plainly: Inhibition of Cdc7/Dbf4 (unknown origin) using 18 uM of ATP as substrate by AlphaScreen assay. Type of data set: protein-complex assay.
The subject of data set [34] is Mus musculus. Description: Inhibition of Cdc7/Dbf4 in NCR nude mouse xenografted with human HCT116 cells assessed as reduction of phosphorylated MCM2 level in tumor at 50 mg/kg, iv after 6 hrs. Type of data set: functional. The note with it: HCT-116, 6 h. Put shortly: as §3
Data set [35] deals with T1, CDC7/DBF4 (Cell division cycle 7-related protein kinase/Activator of S phase kinase). Put plainly: Inhibition of Cdc7/Dbf4 (unknown origin) using 0.012 uM of ATP as substrate by AlphaScreen assay. In kind it is protein-complex assay. An outline of the steps: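 AlphaScreen with 6 nM Cdc7/Dbf4 and 10 nM biotinylated His/avitag MCM2 (aa1-467) substrate. Phospho-Ser53 MCM2 detected with antibody-bound Protein A acceptor and streptavidin donor beads. Rates fitted by Michaelis–Menten and double-reciprocal plots.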

A short description of data set [36]: Cmax in Sprague-Dawley rat at 5 mg/kg, po. Set-up: dose 5 mg/kg, route oral. In kind it is ADME, organism-based. The note with it: in vivo.
For data set [37], the target named is CDC7/DBF4 (Cell division cycle 7-related protein kinase/Activator of S phase kinase) (Homo sapiens) (UniProt Q9UBU7+O00311). Put plainly: Ratio of IC50 for Cdc7/Dbf4 in human HCT116 cells to IC50 for Cdc7/Dbf4 (unknown origin). The note with it: HCT-116. Type of data set: cell-based.
Chain of CDC7/DBF4 (Cell division cycle 7-related protein kinase/Activator of S phase kinase) (Homo sapiens) (O00311 whole entry, looked up): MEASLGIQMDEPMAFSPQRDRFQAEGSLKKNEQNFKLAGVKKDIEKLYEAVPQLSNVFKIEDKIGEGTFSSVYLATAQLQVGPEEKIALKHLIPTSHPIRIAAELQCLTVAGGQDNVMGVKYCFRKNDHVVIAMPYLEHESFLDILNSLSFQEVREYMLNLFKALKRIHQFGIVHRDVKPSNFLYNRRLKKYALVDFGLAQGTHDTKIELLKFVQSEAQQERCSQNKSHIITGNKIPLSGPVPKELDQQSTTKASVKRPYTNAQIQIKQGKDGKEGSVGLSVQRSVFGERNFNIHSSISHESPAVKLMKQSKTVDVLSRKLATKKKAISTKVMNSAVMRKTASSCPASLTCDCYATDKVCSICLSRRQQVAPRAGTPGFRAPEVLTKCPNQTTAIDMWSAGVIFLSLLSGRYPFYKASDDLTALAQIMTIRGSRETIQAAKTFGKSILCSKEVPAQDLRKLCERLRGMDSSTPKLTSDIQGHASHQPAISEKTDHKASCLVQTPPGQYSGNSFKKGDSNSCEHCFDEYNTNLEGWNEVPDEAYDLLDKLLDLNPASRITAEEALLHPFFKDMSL
Chain of CDC7/DBF4 (Cell division cycle 7-related protein kinase/Activator of S phase kinase) (Homo sapiens) (Q9UBU7 whole entry, looked up): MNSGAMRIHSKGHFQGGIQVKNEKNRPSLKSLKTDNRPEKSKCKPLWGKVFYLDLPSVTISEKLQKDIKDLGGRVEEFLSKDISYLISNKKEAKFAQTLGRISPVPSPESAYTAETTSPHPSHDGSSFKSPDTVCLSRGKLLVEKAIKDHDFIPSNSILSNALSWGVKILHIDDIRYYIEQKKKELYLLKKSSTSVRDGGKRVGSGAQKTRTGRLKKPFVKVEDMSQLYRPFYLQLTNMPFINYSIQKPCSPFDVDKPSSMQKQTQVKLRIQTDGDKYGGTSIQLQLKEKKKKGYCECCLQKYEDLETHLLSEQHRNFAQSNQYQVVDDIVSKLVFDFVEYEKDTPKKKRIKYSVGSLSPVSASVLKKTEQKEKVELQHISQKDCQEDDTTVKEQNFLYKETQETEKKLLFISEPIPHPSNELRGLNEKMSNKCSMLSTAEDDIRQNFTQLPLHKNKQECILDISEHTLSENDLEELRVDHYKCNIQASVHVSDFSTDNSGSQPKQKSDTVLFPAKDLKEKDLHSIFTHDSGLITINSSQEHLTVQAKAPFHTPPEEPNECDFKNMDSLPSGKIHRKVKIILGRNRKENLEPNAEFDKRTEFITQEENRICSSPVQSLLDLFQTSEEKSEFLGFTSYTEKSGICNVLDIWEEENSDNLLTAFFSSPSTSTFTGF

T1 sequence (Q9UBU7 whole entry): as the sequence (Q9UBU7 whole entry, looked up) above
T1 sequence (O00311 whole entry): as the sequence (O00311 whole entry, looked up) above

By IC50 is commonly meant the concentration needed to halve the response being measured. A word on the Papp: it is a coefficient for how fast a substance crosses the barrier. Usually efflux ratio stands for a quotient of directional permeabilities that is used to spot active efflux. As for `CCOC(=O)c1sc(-c2ccncc2)nc1O`, the IC50 was 528 nM in data set [1]; 318 nM in data set [2]; 316 nM in data set [3]; 547 nM in data set [6]; 546 nM in data set [7]; 419 nM in [8]. Further, the Papp in the data set on rat MDR1 [4] and with MDR1 was at least 8.9 ×10⁻⁶ cm/s each time. Moreover, the efflux ratio (with rat MDR1 [5]; in [9]) was 1 throughout.
For orientation: CL/F means the apparent clearance, not corrected for the fraction that reaches the circulation. In general, inhibition in vivo refers to the share of the control response that was lost under treatment. A word on the fraction unbound: it is the share of the substance not bound to proteins or other matrix. The term AUC(0-inf) denotes the area under the concentration-time curve extrapolated to infinity. A higher AUC(0-inf) goes with more exposure. What is called AUC(0-t) is exposure summed from dosing to a finite time, without extrapolation to infinity. Lower therefore signals low exposure. Usually clearance stands for the volume of plasma or blood freed of the substance per unit of time. Read a high clearance as efficient removal. Broadly, the half-life is the time in which the quantity being followed falls by half. Read a low half-life as rapid decline. What is called Cmax is the highest concentration seen after dosing. In the case of `NC(=O)c1sc(-c2ccnc(N)n2)nc1-c1ccc(Cl)cc1Cl`, the IC50 in [10] is 10 nM; in data set [13] it was 40 nM; in data set [19], 14 nM; in [24], 13 nM; in data set [25], 10 nM; in data set [27] it was 64 nM. For the same molecule, the IC50 in [29] was found to be 86 nM; in data set [30] it was 20 nM; in [31], 35 nM; in data set [33], 23 nM; in data set [35] it was 17 nM. Further, the CL/F in data set [11] was 1050 mL/min/kg. In addition, the entries for the “Cp(f)” value in the data set on Plasma [12] and in the data set with Plasma [20] were over 1000 nM and 5000 nM, respectively. The inhibition in vivo at 50 mg/kg was determined as 39% with Mus musculus [14] and 20% in the data set on Mus musculus [34]. For the same molecule, in [15], the fraction unbound stood at 0.09. Moreover, the figures for the AUC(0-inf) in data set [16] and in data set [21] were 521 ng·h/mL and 85.7 ng·h/mL, respectively. The molecule further showed an AUC(0-t) in data set [17] of 83.3 ng·h/mL. Further, in [18], the Vd was determined as 4.43 L/kg. Also, the inhibition in vivo at 150 mg/kg in the data set with Mus musculus [22] was determined as 38%; with Mus musculus [23], 30%; in the data set with Mus musculus [28], 31%. In [26], this molecule showed a clearance of 64.8 mL/min/kg. In [32], this molecule showed a half-life of 6.56 h. The molecule also came in with a Cmax in [36] of 13 ng/mL.
Consider `COc1ccc(-c2nc(-c3ccnc(N)n3)sc2C(N)=O)c(Cl)c1`, for which, in [37], the Ratio IC50 is over 30.
